From ChEMBL document CHEMBL4251593, “Nontoxic combretafuranone analogues with high in vitro antibacterial activity” (Eur J Med Chem, 2018)
pIC50: −log10 of the molar value. Values after ≈ are worked out from the molar mass of the structure shown.

Columns and labels:
[1] = test system: K562; assay: Induction of apoptosis in human K562 cells assessed as caspase 3/7 activity after 24 hrs by caspase-glo luminescent assay; format: cell-based; settings: K562, 24 h
Summary of the method: (§1)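 Cells were seeded at 500 per well in their growth media and exposed to 12 concentrations from 40 µM to 1 nM, delivered from DMSO, in triplicate. After 24 h, caspase-3/7 activity was read by Caspase-Glo luminescence. Data were normalized and ED50 was fitted by variable-slope nonlinear regression.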

[2] = test system: Klebsiella pneumoniae; assay: Antibacterial activity against Klebsiella pneumoniae HK11750/08 clinical isolate after 24 hrs by microdilution assay; format: functional; settings: HK11750/08, 24 h
[3] = test system: TERT-RPE1; assay: Cytotoxicity against human RPE1 cells assessed as reduction in cell viability after 48 hrs by ATPlite-based luminescent assay; settings: RPE-1, 48 h
Summary of the method: (§2)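 Cells were grown […] with 10% FBS, glutamax, NEAA and pen/strep at 37 °C, 5% CO2. Media were DMEM for RPE-1, HepG2 and BJ (BJ plus 10 ng/ml bFGF), F-12K for PC3, and IMDM for K562/HL-60. Cells were seeded at 500 per well and dosed from DMSO at 12 concentrations, 40 µM to 1 nM, in triplicate. After 48 h, intracellular ATP was read by luminescence. ED50 was obtained by variable-slope nonlinear regression.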

[4] = test system: Klebsiella pneumoniae; assay: Antibacterial activity against Klebsiella pneumoniae HK14368/08 clinical isolate after 48 hrs by microdilution assay; format: functional; settings: HK14368/08, 48 h
[5] = test system: HepG2; assay: Induction of apoptosis in human HepG2 cells assessed as caspase 3/7 activity after 24 hrs by caspase-glo luminescent assay; format: cell-based; settings: HepG2, 24 h; summary of the method: as §1
[6] = test system: HepG2; assay: Cytotoxicity against human HepG2 cells assessed as reduction in cell viability after 48 hrs by ATPlite-based luminescent assay; settings: HepG2, 48 h; summary of the method: as §2
[7] = test system: K562; assay: Cytotoxicity against human K562 cells assessed as reduction in cell viability after 48 hrs by ATPlite-based luminescent assay; settings: K562, 48 h; summary of the method: as §2
[8] = test system: PC-3; assay: Cytotoxicity against human PC3 cells assessed as reduction in cell viability after 48 hrs by ATPlite-based luminescent assay; settings: PC-3, 48 h; summary of the method: as §2
[9] = test system: PC-3; assay: Induction of apoptosis in human PC3 cells assessed as caspase 3/7 activity after 24 hrs by caspase-glo luminescent assay; format: cell-based; settings: PC-3, 24 h; summary of the method: as §1
[10] = test system: BJ; assay: Cytotoxicity against human BJ cells assessed as reduction in cell viability after 48 hrs by ATPlite-based luminescent assay; summary of the method: as §2
[11] = test system: Staphylococcus aureus; assay: Antibacterial activity against Staphylococcus aureus ATCC 6538 after 24 hrs by microdilution assay; format: functional; settings: ATCC 6538, 24 h
[12] = test system: Escherichia coli; assay: Antibacterial activity against Escherichia coli ATCC 8739 after 24 hrs by microdilution assay; format: functional; settings: ATCC 8739, 24 h
Summary of the method: (§3)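 Broth microdilution in Mueller-Hinton medium buffered to pH 7.4 (±0.2), with DMSO as diluent at no more than 2% final. Compounds were tested as 2-fold serial dilutions from 2000 to 0.488 µmol/l. The inoculum was 0.5 McFarland (1.5×10^8 cfu/ml). Plates were held at 37 °C and read visually at 24 and 48 h. MIC was taken as 95% growth inhibition versus control, determined twice in duplicate.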

[13] = test system: Staphylococcus aureus; assay: Antibacterial activity against methicillin-resistant Staphylococcus aureus HK5996/08 clinical isolate after 48 hrs by microdilution assay; format: functional; settings: HK5996/08, 48 h
[14] = test system: HL-60; assay: Cytotoxicity against human HL60 cells assessed as reduction in cell viability after 48 hrs by ATPlite-based luminescent assay; settings: HL-60, 48 h; summary of the method: as §2
[15] = test system: TERT-RPE1; assay: Induction of apoptosis in human RPE1 cells assessed as caspase 3/7 activity after 24 hrs by caspase-glo luminescent assay; format: cell-based; settings: RPE-1, 24 h; summary of the method: as §1
[16] = test system: Enterococcus sp.; assay: Antibacterial activity against Enterococcus sp. HK14365/08 clinical isolate after 24 hrs by microdilution assay; format: functional; settings: HK14365/08, 24 h
[17] = test system: Staphylococcus aureus; assay: Antibacterial activity against Staphylococcus aureus ATCC 6538 after 48 hrs by microdilution assay; format: functional; settings: ATCC 6538, 48 h
[18] = test system: MCF7; assay: Cytotoxicity against human MCF7 cells assessed as reduction in cell viability after 48 hrs by ATPlite-based luminescent assay; settings: MCF7, 48 h
[19] = test system: Pseudomonas aeruginosa; assay: Antibacterial activity against Pseudomonas aeruginosa ATCC 9027 after 24 hrs by microdilution assay; format: functional; settings: ATCC 9027, 24 h; summary of the method: as §3
[20] = test system: Staphylococcus aureus; assay: Antibacterial activity against methicillin-resistant Staphylococcus aureus HK5996/08 clinical isolate after 24 hrs by microdilution assay; format: functional; settings: HK5996/08, 24 h
[21] = test system: Klebsiella pneumoniae; assay: Antibacterial activity against Klebsiella pneumoniae HK14368/08 clinical isolate after 24 hrs by microdilution assay; format: functional; settings: HK14368/08, 24 h
[22] = test system: HL-60; assay: Induction of apoptosis in human HL60 cells assessed as caspase 3/7 activity after 24 hrs by caspase-glo luminescent assay; format: cell-based; settings: HL-60, 24 h; summary of the method: as §1
[23] = test system: Staphylococcus epidermidis; assay: Antibacterial activity against Staphylococcus epidermidis HK6966/08 clinical isolate after 24 hrs by microdilution assay; format: functional; settings: HK6966/08, 24 h
[24] = test system: Klebsiella pneumoniae; assay: Antibacterial activity against Klebsiella pneumoniae HK11750/08 clinical isolate after 48 hrs by microdilution assay; format: functional; settings: HK11750/08, 48 h
[25] = test system: Pseudomonas aeruginosa; assay: Antibacterial activity against Pseudomonas aeruginosa ATCC 9027 after 48 hrs by microdilution assay; format: functional; settings: ATCC 9027, 48 h; summary of the method: as §3
[26] = test system: Enterococcus sp.; assay: Antibacterial activity against Enterococcus sp. HK14365/08 clinical isolate after 48 hrs by microdilution assay; format: functional; settings: HK14365/08, 48 h
[27] = test system: Escherichia coli; assay: Antibacterial activity against Escherichia coli ATCC 8739 after 48 hrs by microdilution assay; format: functional; settings: ATCC 8739, 48 h; summary of the method: as §3
[28] = test system: Staphylococcus epidermidis; assay: Antibacterial activity against Staphylococcus epidermidis HK6966/08 clinical isolate after 48 hrs by microdilution assay; format: functional; settings: HK6966/08, 48 h

SMILES: O=C1OCC(c2ccc(C(F)(F)F)cc2)=C1c1c[nH]c2ccccc12
- pIC50 [1]: < 4.40
- MIC95 [2]: > 125 µM
- pIC50 [3]: 6.06
- MIC95 [4]: > 125 µM
- pIC50 [5]: < 4.40
- pIC50 [6]: < 4.40
- pIC50 [7]: 6.59
- pIC50 [8]: < 4.40
- pIC50 [9]: < 4.40
- pIC50 [10]: < 4.40
- MIC95 [11]: > 125 µM
- MIC95 [12]: > 125 µM
- MIC95 [13]: > 125 µM
- pIC50 [14]: 6.17
- pIC50 [15]: 5.81
- MIC95 [16]: > 125 µM
- MIC95 [17]: > 125 µM
- pIC50 [18]: < 4.40
- MIC95 [19]: > 125 µM
- MIC95 [20]: > 125 µM
- MIC95 [21]: > 125 µM
- pIC50 [22]: 5.53
- MIC95 [23]: > 125 µM
- MIC95 [24]: > 125 µM
- MIC95 [25]: > 125 µM
- MIC95 [26]: > 125 µM
- MIC95 [27]: > 125 µM
- MIC95 [28]: > 125 µM

SMILES: CC(=O)OCC1(COC(C)=O)OC(=O)C(c2ccc(Br)cc2)=C1c1ccc(C)cc1
- pIC50 [1]: < 4.40
- MIC95 [2]: > 125 µM
- pIC50 [3]: < 4.40
- MIC95 [4]: > 125 µM
- pIC50 [5]: < 4.40
- pIC50 [6]: < 4.40
- pIC50 [7]: < 4.40
- pIC50 [8]: < 4.40
- pIC50 [9]: < 4.40
- pIC50 [10]: < 4.40
- MIC95 [11]: > 125 µM
- MIC95 [12]: > 125 µM
- MIC95 [13]: > 125 µM
- pIC50 [14]: < 4.40
- pIC50 [15]: < 4.40
- MIC95 [16]: > 125 µM
- MIC95 [17]: > 125 µM
- pIC50 [18]: < 4.40
- MIC95 [19]: > 125 µM
- MIC95 [20]: > 125 µM
- MIC95 [21]: > 125 µM
- pIC50 [22]: < 4.40
- MIC95 [23]: > 125 µM
- MIC95 [24]: > 125 µM
- MIC95 [25]: > 125 µM
- MIC95 [26]: > 125 µM
- MIC95 [27]: > 125 µM
- MIC95 [28]: > 125 µM

SMILES: COc1ccc(C2=C(c3ccc(OC)c(OC)c3)C(CO)OC2=O)cc1 (centres undefined)
- pIC50 [1]: < 4.40
- MIC95 [2]: > 125 µM
- pIC50 [3]: < 4.40
- MIC95 [4]: > 125 µM
- pIC50 [5]: < 4.40
- pIC50 [6]: < 4.40
- pIC50 [7]: < 4.40
- pIC50 [8]: < 4.40
- pIC50 [9]: < 4.40
- pIC50 [10]: < 4.40
- MIC95 [11]: 125 µM (≈ 44.5 µg/mL)
- MIC95 [12]: > 125 µM
- MIC95 [13]: 125 µM (≈ 44.5 µg/mL)
- pIC50 [14]: < 4.40
- pIC50 [15]: < 4.40
- MIC95 [16]: > 125 µM
- MIC95 [17]: 125 µM (≈ 44.5 µg/mL)
- pIC50 [18]: < 4.40
- MIC95 [19]: > 125 µM
- MIC95 [20]: 125 µM (≈ 44.5 µg/mL)
- MIC95 [21]: > 125 µM
- pIC50 [22]: < 4.40
- MIC95 [23]: 62.5 µM (≈ 22.3 µg/mL)
- MIC95 [24]: > 125 µM
- MIC95 [25]: > 125 µM
- MIC95 [26]: > 125 µM
- MIC95 [27]: > 125 µM
- MIC95 [28]: 62.5 µM (≈ 22.3 µg/mL)
